# Results reported in ChEMBL document CHEMBL4477209, “Indole-2-carboxamide-based MmpL3 Inhibitors Show Exceptional Antitubercular Activity in an Animal Model of Tuberculosis Infection” (J Med Chem, 2016).
# Calls of active or inactive are those of the source. The calls are words filed in the database; no cut-off is given here.
# Assays:
# [1] = target: T1, Nuclear receptor subfamily 1 group I member 3 (Homo sapiens, UniProt Q14994); test: Transactivation of CAR (unknown origin) assessed as upregulation of CYP2B6; type: ADME
# T1 sequence (Q14994 whole entry): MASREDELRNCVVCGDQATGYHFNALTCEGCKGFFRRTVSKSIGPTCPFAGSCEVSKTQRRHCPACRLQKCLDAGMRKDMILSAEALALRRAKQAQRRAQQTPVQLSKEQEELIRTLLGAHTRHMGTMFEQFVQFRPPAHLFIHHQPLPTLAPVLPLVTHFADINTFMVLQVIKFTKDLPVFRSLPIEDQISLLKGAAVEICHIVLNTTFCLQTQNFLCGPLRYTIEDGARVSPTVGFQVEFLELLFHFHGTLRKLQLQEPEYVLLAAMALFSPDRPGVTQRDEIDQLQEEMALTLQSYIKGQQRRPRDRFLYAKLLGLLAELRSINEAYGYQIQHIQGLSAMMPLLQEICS
# Method in brief: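 Nuclear receptor reporter-gene induction assay, with reporters coupled to PXR, CAR or AhR. Compound was tested at 0.1–1, 3 and 8 μg/mL. Positive controls were rifampin for PXR, CITCO for CAR and 3-methylcholanthrene for AhR.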
# [2] = Mutagenicity in Salmonella typhimurium TA98 assessed as increase in ratio of revertant colonies in presence of S9 liver fraction relative to control; type: toxicity, subcellular; settings: salmonella enterica subsp. enterica serovar typhimurium
# [3] = Oral bioavailability in BALB/c mouse at 10 mg/kg administered for 30 to 120 mins followed by Mycobacterium tuberculosis H37Rv addition to compound treated serum incubated for 7 days by alamar blue reagent based serum inhibition titration assay; type: ADME, organism-based; settings: in vivo
# Method in brief: (§1)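 Six-week-old female BALB/c mice (20 g) given one oral dose as suspension in 0.5% CMC in water; isoniazid 10 mg/kg as positive control, vehicle as negative. Serum collected at 30, 60 and 120 min, pooled from three mice per time point, 2-fold serially diluted. 10^4 CFU H37Rv added per well, 7 days at 37 °C. alamarBlue added for 16−18 h, fluorescence read at Ex544/Em590 and plotted against serum titration.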
# [4] = tested on: Mycobacterium tuberculosis H37Rv; test: Inhibition of MmpL3 in clinical isolates of drug sensitive Mycobacterium tuberculosis H37Rv after 7 to 14 days by alamar blue assay
# [5] = tested on: Mycobacterium tuberculosis; test: Antimycobacterial activity against Mycobacterium tuberculosis H37Rv grown on serum isolated from 10 mg/kg, po treated BALB/c mouse for 30 to 120 mins assessed as reduction in bacterial growth followed by bacterial addition incubated for 7 days by alamar blue reagent based serum inhibition titration assay; type: functional, organism-based; method in brief: as §1
compound,measurement,setting,value
Clc1ccc(-c2nc3sccn3c2/C=N/OCc2ccc(Cl)c(Cl)c2)cc1,Activity,[1],Active
Nc1ccc2cc3ccccc3cc2c1 [2-AMINOANTHRACENE],fold change (FC),[2],173
NNC(=O)c1ccncc1 [ISONIAZID],Drug uptake,[3],Active
same,MIC90,[4],0.29 µM
same,Activity,[5],Active
